In article PMC3251632 (Cancer research, 2011):
Entries after “also recorded” stand apart in the source; their conditions may differ.

What was measured:
[1] = SW43 by itself, vs SV119; ref ([24]); cited from earlier work
[2] = test system: pancreatic cancer cell lines; assay: Killing capacity in additional pancreatic cancer cell lines in vitro; type: cell-based; conditions: all cell lines under investigation; supplementary Fig. 3
Panc02 tumors [3] = assay: Syngeneic Panc02 tumor growth and survival; type: in vivo, mouse (C57BL/6); conditions: C57BL/6 mice with Panc02 tumors; supplementary Fig. 4
Procedure, shortened: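 Female C57BL/6 mice, 8–12 weeks old, carried 1 × 10^6 Panc02 cells in the flank. Dosing began ~2 weeks after implantation (mean diameter ~6–7 mm): i.p. every other day for two weeks, n = 12 per group. Mice were euthanised at tumour ulceration or a mean diameter of 15 mm. Survival was plotted as Kaplan-Meier curves and compared by log-rank test.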

σ-2 receptor = σ-2 receptor (Homo sapiens, UniProt Q5BJF2); assay: Competitive displacement of fluorescent sigma-2 ligand SW120; type: binding, human (CFPAC cells); conditions: compared to non-conjugated SV119; CFPAC cells
σ-2 receptor, sequence (Q5BJF2 whole entry): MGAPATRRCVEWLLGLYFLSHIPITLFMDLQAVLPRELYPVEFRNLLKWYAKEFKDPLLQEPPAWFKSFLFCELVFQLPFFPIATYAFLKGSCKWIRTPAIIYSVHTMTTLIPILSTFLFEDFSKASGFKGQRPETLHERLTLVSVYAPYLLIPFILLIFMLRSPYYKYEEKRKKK

CFPAC tumors = assay: Xenograft CFPAC tumor growth; type: in vivo, human tumor in nude mice; conditions: daily treatment for one week, CFPAC-bearing nude mice, n = 12 per group
Procedure, shortened: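 Female nu/nu mice, 8–12 weeks old, carried 2 × 10^6 CFPAC cells in the flank. Treatment began ~2 weeks after implantation (mean diameter ~6–7 mm) and was given daily for one week, n = 12 per group. Tumour growth was measured by caliper as mean diameter. Groups were compared by one-tailed Student's t test.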

Panc02 tumors [4] = assay: In vivo apoptosis in Panc02 tumors; design: species or system mouse (C57BL/6); conditions: single i.p. dose (S2-Bim 400 μg), next day, n = 3
Procedure, shortened: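 Female C57BL/6 mice, 8–12 weeks old, received 1 × 10^6 Panc02 cells subcutaneously in the right flank. At two weeks (mean tumour diameter ~5 mm) they got a single i.p. dose of 400 μg. Tumours were harvested 24 h later. For TUNEL, tumours were stained directly. For caspase-3, tumours were minced to 1 mm and digested 45 min in RPMI with 1 mg/mL collagenase and 0.1 mg/mL DNase, filtered, ACK-lysed, resuspended in PBS pH 7.4, fixed in 1% paraformaldehyde, and read by flow cytometry for activated caspase-3.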

[5] = ref ([30]–[32]); cited from earlier work
Akt = Akt phosphorylation in CFPAC cells; type: cell-based, human
Panc02 cells = assay: Caspase-3 activation; type: cell-based, mouse; conditions: 10 μM, 24 h, flow cytometry

COc1ccc(C)cc1NC(=O)OC1CC2CCCC(C1)N2CCCCCCCCCCN (stereo not drawn) [SW43]
cytotoxicity relative to SV119 [1]: twice as cytotoxic by itself

EIWIAQEARRIGAEFNAYYAR-OH [S2-BimX]
potency / response of pancreatic cancer cell lines (in words) [2]: virtually no activity in all cell lines tested; also recorded: complete loss of killing activity | time by which all mice had died (Panc02 tumors [3]): 43 days post tumor inoculation | displacement of SW120 (in words) (σ-2 receptor): displaced SW120 in a dose-dependent fashion | tumor growth, CFPAC xenograft (in words) (CFPAC tumors): somewhat reduced tumor growth rate; also recorded: elicited SV119 baseline activity | tumor cell apoptosis (activated caspase-3) in words (Panc02 tumors [4]): only background signals

CC1(C)CCC(c2ccc(Cl)cc2)=C(CN2CCN(c3ccc(C(=O)NS(=O)(=O)c4ccc(N[C@H](CCN5CCOCC5)CSc5ccccc5)c(S(=O)(=O)C(F)(F)F)c4)cc3)CC2)C1 [ABT-263]
oral bioavailability (in words) [5]: orally bioavailable

CC(C)=CCN1CC[C@]2(C)c3cc(O)ccc3C[C@H]1[C@H]2C [(+)-pentazocine, reference compound]
displacement of SW120 (in words) (σ-2 receptor): unable to compete off SW120

LDPKLMKEEQMSQAQLFTRSFDDGL-OH [S2-CTMP-4]
interference with Akt activation (phosphorylation) (Akt; CFPAC cells, 24 hours post-treatment): capable of interfering with Akt activation | fold increase in apoptosis (caspase-3 induction) vs SV119 alone (Panc02 cells): 1.3 fold

COc1ccc(C)cc1NC(=O)OC1C[C@H]2CCC[C@@H](C1)N2CCCCCCN (stereo partly drawn) [SV119]
activation status of the two central kinases (Akt and p70 S6 kinase) (Akt; SV119 alone, 24 hours, also p70 S6 kinase (data not shown)): incapable of altering the activation status of these two central kinases | tumor growth, CFPAC xenograft (in words) (CFPAC tumors): somewhat reduced tumor growth rate
